The results in this text go back to ChEMBL document CHEMBL2417474, “Synthesis, antiproliferative and anti-inflammatory activities of some novel 6-aryl-2-(p-(methanesulfonyl)phenyl)-4,5-dihydropyridazi-3(2H)-ones” (Eur J Med Chem, 2013).

The structures appear in SMILES notation.

Broadly, the GI50 is the concentration that inhibits growth by half. A higher GI50 goes with less potent growth inhibition.

In one test the test system is K562. Briefly: Growth inhibition of human K562 cells after 48 hrs by sulforhodamine B assay. The conditions noted are these: K562, 48 h. The class given is functional. The essentials:
(§1)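 NCI 60-cell-line panel grown in RPMI-type medium with 5% fetal calf serum and 2 mM L-glutamine. Cells preincubated 24 h, then exposed continuously for 48 h to compound in DMSO at 10^-4 to 10^-8 M (five 10-fold levels). Growth read by SRB protein stain. GI50 is the concentration giving a 50% reduction in net protein increase relative to control cells.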
For orientation: The SRB assay estimates cell density from bound dye.

A further test relates to SF-539. Briefly: Growth inhibition of human SF539 cells after 48 hrs by sulforhodamine B assay. As to conditions: SF-539, 48 h. Format: functional. The essentials:
(§2)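 NCI 60-cell-line panel. Cells were grown in medium with 5% fetal calf serum and 2 mM L-glutamine, then preincubated 24 h in plates. Compounds were added from DMSO at five 10-fold concentrations from 100 to 0.01 µM and left on cells continuously for 48 h. Cell growth was read by sulforhodamine B protein stain. GI50 is the concentration that halves net protein increase relative to control cells.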

A further test has as its system U-251. Nature of the test: Growth inhibition of human U251 cells after 48 hrs by sulforhodamine B assay. The class given is functional. The conditions noted are these: U-251, 48 h. Put shortly:
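NCI 60-line panel. Cells were grown in medium with 5% fetal calf serum and 2 mM L-glutamine and preincubated 24 h in plates. Compound in DMSO was added at 10^-4 to 10^-8 M (five 10-fold levels), with continuous exposure for 48 h. Growth was read by SRB protein staining. GI50 is the concentration giving 50% reduction in net protein increase versus control cells.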

Another test deals with A498. Briefly: Growth inhibition of human A498 cells after 48 hrs by sulforhodamine B assay. Format: functional. As to conditions: A498, 48 h. Put shortly: as §1
The subject of a further test is RPMI-8226. Nature of the test: Growth inhibition of human RPMI8226 cells after 48 hrs by sulforhodamine B assay. The class given is functional. As to conditions: RPMI-8226, 48 h. Put shortly: as §2
A further test has as its system CCRF-CEM. Nature of the test: Growth inhibition of human CCRF-CEM cells after 48 hrs by sulforhodamine B assay. Format: functional, cell-based. The essentials:
as §1

The next test concerns A549. Nature of the test: Growth inhibition of human A549/ATCC cells after 48 hrs by sulforhodamine B assay. Format: functional. The conditions noted are these: A549, 48 h. Put shortly:
as §1

In another test the test system is SK-MEL-2. Briefly: Growth inhibition of human SK-MEL-2 cells after 48 hrs by sulforhodamine B assay. Format: functional. The conditions noted are these: SK-MEL-2, 48 h. Put shortly: as §2
The next test has as its system MCF7. Briefly: Growth inhibition of human MCF7 cells after 48 hrs by sulforhodamine B assay. The class given is functional. As to conditions: MCF7, 48 h. The essentials:
as §1

The test system of a further test is HOP-92. Briefly: Growth inhibition of human HOP92 cells after 48 hrs by sulforhodamine B assay. Format: functional. The conditions noted are these: HOP-92, 48 h. Put shortly:
as §1

For a further test, the system named is M14. Nature of the test: Growth inhibition of human M14 cells after 48 hrs by sulforhodamine B assay. The conditions noted are these: M14, 48 h. The class given is functional. Put shortly: as §1

Consider `O=c1[nH]cc(F)c(=O)[nH]1` [FLUOROURACIL], for which the GI50 with K562 is 3.58 µM; with SF-539 it was 0.06 µM; with U-251, 0.9 µM; in the test with A498, 0.35 µM; in the test on RPMI-8226, 0.04 µM; in the test on CCRF-CEM it was 9.79 µM. The GI50 in the test with A549 was found to be 0.18 µM; in the test with SK-MEL-2 it was 56.7 µM; in the test on MCF7, 0.07 µM; in the test on HOP-92, 77.9 µM; in the test on M14 it was 0.98 µM.
